These results are taken from ChEMBL document CHEMBL4480436, “Lead optimization of selective tubulin inhibitors as anti-trypanosomal agents” (Bioorg Med Chem, 2019).

Structures are written as SMILES.

Data set [1] in a line: 1-Octanol/DDH2O partition coefficient, log P of the compound incubated for 48 hrs under stirring condition measured by UV-Vis spectrophotometric method. In kind it is physicochemical. The conditions noted are these: for logP: octanol/water, 48 h. The gist of the method: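 Slow-stir shake method (OECD-based, modified): compound dissolved in water-saturated 1-octanol, centrifuged 5000 rpm 5 min, supernatant mixed with equal volume octanol-saturated water, stirred at room temperature 48 h. Phases separated by centrifugation; octanol-phase UV absorbance read before and after. Log P = log[Ax/(A0−Ax)]. Repeated three times, Mean ± SD.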

Data set [2] concerns Trypanosoma brucei brucei. Put plainly: Antiparasitic activity against Trypanosoma brucei brucei Lister 427 assessed as reduction in parasite viability after 48 hrs by MTS assay. The data set is classed as functional, organism-based. The conditions noted are these: Lister 427, 48 h. A digest of the protocol:
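Bloodstream-form Lister 427 grown in HMI-9 with 10% FBS, 37 °C, 7.5% CO2. 5000 cells/well exposed to graded concentrations with 0.1% DMSO for 48 h at 37 °C. MTS/PMS reagent then added, 3 h at 37 °C, formazan read at 490 nm. Quadruplicate data normalized and fitted to dose–response curves for IC50 (Mean ± S.D.).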

For another data set, the system named is HEK293. Put plainly: Cytotoxicity against HEK293 cells after 48 hrs by MTT assay. In kind it is cell-based. To be noted: Homo sapiens, HEK293, 48 h. The gist of the method:
(§1)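 Cells kept in RPMI1640 with 10% heat-inactivated FBS, 2 mM L-glutamine, 1 mM pyruvate, pen-strep, 37 °C, 5% CO2. 3000 cells/well seeded 24 h, then exposed to graded concentrations (DMSO ≤0.1% final) for 48 h. Then 0.5 mg/mL MTT 3 h at 37 °C, DMSO solubilization, absorbance 570 nm. Quadruplicate data fitted to dose–response curves for IC50.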

The subject of another data set is RAW264.7. Put plainly: Cytotoxicity against mouse RAW264.7 cells after 48 hrs by MTT assay. To be noted: RAW264.7, 48 h. In kind it is cell-based. A digest of the protocol: as §1
Data set [3] in a line: Selectivity index, ratio of IC50 for HEK293 cells to IC50 for Trypanosoma brucei brucei Lister 427. In kind it is toxicity. The conditions noted are these: human, read-out: Ratio IC50. A digest of the protocol:
(§2)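 Ratio of mammalian MTT IC50 (48 h) to T. brucei MTS IC50 (48 h), both from quadruplicate dose–response fits.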

Data set [4] can be described thus: Selectivity index, ratio of IC50 for mouse RAW264.7 cells to IC50 for Trypanosoma brucei brucei Lister 427. In kind it is toxicity. To be noted: read-out: Ratio IC50. The gist of the method: as §2
The subject of data set [5] is Trypanosoma brucei brucei. Put plainly: Inhibition of tubulin polymerization in Trypanosoma brucei brucei Lister 427 assessed as increase in non-polymerized tubulin after 12 hrs by Western blot analysis. The gist of the method: (§3)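 Trypanosomes treated with different doses (0.5% DMSO) for 12 h, washed in TDB pH 7.4 and lysed in Pipes pH 6.8/EGTA/MgCl2/0.15% Triton X-100/glycerol buffer, 4 °C, 5 min. Lysate spun 15,000 g 30 min at 4 °C: supernatant taken as non-polymerized tubulin, RIPA-resuspended pellet as polymerized. Equal cell equivalents (1.83 × 10^7) run on 10% SDS-PAGE for western blot.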

Data set [6] concerns Trypanosoma brucei brucei. Put plainly: Inhibition of tubulin polymerization in Trypanosoma brucei brucei Lister 427 assessed as decrease in polymerized tubulin after 12 hrs by Western blot analysis. A digest of the protocol:
as §3

In turn, `CN(c1ccc(NC(=O)c2ccc(C#N)cc2)cc1OCc1ccc(C(F)(F)F)cc1)S(=O)(=O)Cc1ccccc1` returned a log partition coefficient (logP) at 48 h in data set [1] (1-octanol/DDH2O) of 2.9.
With `N#Cc1ccc(C(=O)Nc2ccc(NS(=O)(=O)C(F)(F)F)c(F)c2)cc1`, the concentration for half-maximal inhibition (IC50) in data set [2] is 2.1 µM; in the data set with HEK293 it was more than 250 µM; with RAW264.7, more than 250 µM. Besides, the selectivity ratio in data set [3] and in data set [4] was more than 119 each time. Also, the lipophilicity (logP) in data set [1] is reported as 0.998. For the same molecule, the inhibition entry in data set [5] and in data set [6] was “Dose-dependent effect” in each case.
In the case of `CCS(=O)(=O)Nc1ccc(NC(=O)c2ccc(Cl)c([N+](=O)[O-])c2)cc1OC`, the IC50 in data set [2] was more than 62.5 µM; in the data set with HEK293, 63.6 µM; in the data set on RAW264.7 it was 5.66 µM. In addition, the selectivity ratio in data set [3] is less than 2; in data set [4] it was less than 1.
The matching figures for `CS(=O)(=O)Nc1ccc(NC(=O)c2ccc(Cl)c([N+](=O)[O-])c2)cc1Cl`: more than 62.5 µM, 204 µM, 43.6 µM, less than 4 and less than 1.
As for `Cc1cc(NC(=O)c2ccc(C#N)cc2)ccc1NS(C)(=O)=O`, the figures for the IC50 (in data set [2]; in the data set with HEK293; with RAW264.7) were more than 62.5 µM, 43.5 µM and 171 µM, respectively. Further, the results for the selectivity ratio in data set [3] and in data set [4] were less than 1 and less than 3, respectively.
The matching figures for `COc1cc(NC(=O)c2ccc(Cl)c([N+](=O)[O-])c2)ccc1NS(=O)(=O)C(F)(F)F`: 14.1 µM, more than 250 µM, more than 250 µM, more than 18 and more than 18.
Consider `O=C(Nc1ccc(NS(=O)(=O)C(F)(F)F)c(Cl)c1)c1ccc(Cl)cc1`, for which the IC50 in data set [2] is more than 62.5 µM; in the data set with HEK293 it was 191 µM; with RAW264.7, 47.1 µM. Besides, the selectivity ratio in data set [3] was less than 4; in data set [4] it was less than 1.
On to `CCS(=O)(=O)Nc1ccc(NC(=O)c2ccc(Cl)c([N+](=O)[O-])c2)cc1C`, for which the IC50 was determined as 19.4 µM in data set [2], 144 µM in the data set on HEK293 and 141 µM in the data set on RAW264.7. Besides, the selectivity ratio in data set [3] and in data set [4] was 7 in each case.
Consider `O=C(Nc1ccc(NS(=O)(=O)C(F)(F)F)c(F)c1)c1ccc(Cl)cc1`, for which the figures for the 50% inhibitory concentration (IC50) (in data set [2]; in the data set on HEK293; in the data set on RAW264.7) were more than 62.5 µM, 79 µM and 8.27 µM, respectively. Further, the selectivity ratio in data set [3] is less than 2; in data set [4], less than 1.
The corresponding values for `CCS(=O)(=O)Nc1ccc(NC(=O)c2ccc(Cl)cc2)cc1Cl` are 19.1 µM, more than 250 µM, more than 250 µM, more than 13 and more than 13.
The corresponding values for `O=C(Nc1ccc(NS(=O)(=O)C(F)(F)F)c(Cl)c1)c1cc(C(F)(F)F)cc(C(F)(F)F)c1` are 47.4 µM, more than 250 µM, 136 µM, more than 5 and 3.
As for `CCS(=O)(=O)Nc1ccc(NC(=O)c2ccc(Cl)cc2)cc1C`, the IC50 in data set [2] was more than 62.5 µM; in the data set with HEK293, 125 µM; in the data set with RAW264.7, 68.7 µM. Also, the selectivity ratio in data set [3] was less than 3; in data set [4], less than 2.
For the molecule `CCS(=O)(=O)Nc1ccc(NC(=O)c2ccc(C#N)cc2)cc1F`, the half-inhibitory concentration (IC50) in data set [2] was more than 62.5 µM; with HEK293 it was 26.4 µM; in the data set with RAW264.7, 107 µM. For the same molecule, the selectivity ratio in data set [3] is less than 1; in data set [4], less than 2.
As to `CCS(=O)(=O)Nc1ccc(NC(=O)c2cc(C(F)(F)F)cc(C(F)(F)F)c2)cc1Cl`, the IC50 in data set [2] was 1.73 µM; in the data set on HEK293, 32.2 µM; in the data set with RAW264.7, 64.1 µM. Also, the selectivity ratio worked out at 19 in data set [3] and 37 in data set [4].
Regarding `CS(=O)(=O)Nc1ccc(NC(=O)c2ccc(Cl)cc2)cc1F`, the half-maximal inhibitory concentration (IC50) is more than 62.5 µM in data set [2], 216 µM with HEK293 and 22.2 µM in the data set with RAW264.7. Further, the selectivity ratio in data set [3] is less than 4; in data set [4] it was less than 1.
Turning to `CCS(=O)(=O)Nc1ccc(NC(=O)c2cccc(C(F)(F)F)c2)cc1F`, the figures for the IC50 (in data set [2]; in the data set on HEK293; in the data set with RAW264.7) were 33.9 µM, 94.8 µM and 119 µM, respectively. The selectivity ratio in data set [3] was 3; in data set [4] it was 4.
Regarding `O=C(Nc1ccc(NS(=O)(=O)C(F)(F)F)c(F)c1)c1ccc(Cl)c([N+](=O)[O-])c1`, the IC50 is 16.8 µM in data set [2], 194 µM in the data set on HEK293 and 188 µM in the data set with RAW264.7. Moreover, the selectivity ratio in data set [3] turned out to be 12; in data set [4], 11.
For `Cc1cc(NC(=O)c2cc(C(F)(F)F)cc(C(F)(F)F)c2)ccc1NS(=O)(=O)C(F)(F)F`, the results for the IC50 (in data set [2]; with HEK293; with RAW264.7) were 20.7 µM, 182 µM and 40.7 µM, respectively. For the same molecule, the selectivity ratio in data set [3] stood at 9; in data set [4] it was 2.
In the case of `COc1cc(NC(=O)c2ccc(Cl)cc2)ccc1NS(=O)(=O)C(F)(F)F`, the IC50 in data set [2] is 45.6 µM; in the data set on HEK293, more than 250 µM; in the data set on RAW264.7, 108 µM. For the same molecule, the selectivity ratio in data set [3] was more than 5; in data set [4], 2.
With `Cc1cc(NC(=O)c2ccc(Cl)c([N+](=O)[O-])c2)ccc1NS(C)(=O)=O`, the results for the half-inhibitory concentration (IC50) (in data set [2]; with HEK293; with RAW264.7) were 7.57 µM, 73.1 µM and 108 µM, respectively. Further, the selectivity ratio in data set [3] turned out to be 10; in data set [4], 14.
Consider `COc1cc(NC(=O)c2ccc(C#N)cc2)ccc1NS(=O)(=O)C(F)(F)F`, for which the IC50 in data set [2] is 9.48 µM; in the data set with HEK293, more than 250 µM; in the data set on RAW264.7, more than 250 µM. Besides, the selectivity ratio in data set [3] and in data set [4] was more than 26 throughout.
`Cc1cc(NC(=O)c2cccc(C(F)(F)F)c2)ccc1NS(=O)(=O)C(F)(F)F`: the half-maximal inhibitory concentration (IC50) amounted to 21.7 µM in data set [2], 131 µM with HEK293 and 8.72 µM in the data set with RAW264.7. For the same molecule, the selectivity ratio is 6 in data set [3] and less than 1 in data set [4].
For the molecule `CS(=O)(=O)Nc1ccc(NC(=O)c2cc(C(F)(F)F)cc(C(F)(F)F)c2)cc1Cl`, the IC50 is 10.1 µM in data set [2], 185 µM with HEK293 and 69.5 µM with RAW264.7. Besides, the figures for the selectivity ratio in data set [3] and in data set [4] were 18 and 7, respectively.
With `Cc1cc(NC(=O)c2cc(C(F)(F)F)cc(C(F)(F)F)c2)ccc1NS(C)(=O)=O`, the concentration for half-maximal inhibition (IC50) was 2.93 µM in data set [2], 163 µM in the data set on HEK293 and more than 250 µM with RAW264.7. For the same molecule, the selectivity ratio in data set [3] is 56; in data set [4], more than 85. The molecule also registered a lipophilicity (logP) in data set [1] of 1.957. For the same molecule, the inhibition entry in data set [5] and in data set [6] was “Dose-dependent effect” throughout.
